Screens: PubChem BioAssay, The Scripps Research Institute Molecular Screening Center
SIAE inh: inhibitors of human sialic acid acetylesterase SIAE. Q9HAT2. SIAE FP-Rh probe binding, fluorescence polarization. inhibition, % at 9.66 µM. 370,000 tested, 0.69% active;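 active means inhibition above a cutoff: mean of compounds within the control limits plus 3 SD of those, cut at about 17% in these data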;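 further: 0% = plate median of compound wells and 100% = probe without SIAE protein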
ABHD4 inh: inhibits mouse alpha/beta hydrolase domain 4; purified mABHD4, FP-Rh probe fluorescence polarization; inhibition, % at 8.92 µM; 370,000 tested, 0.54% active;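 active means inhibition exceeding the mean over every tested compound plus 3 SD, cut at about 30% in these data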;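 further: 0% = plate median of compound wells and 100% = S159A mutant with DMSO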
Target sequence (Q8VD66 whole entry, looked up, the tested form may be a part): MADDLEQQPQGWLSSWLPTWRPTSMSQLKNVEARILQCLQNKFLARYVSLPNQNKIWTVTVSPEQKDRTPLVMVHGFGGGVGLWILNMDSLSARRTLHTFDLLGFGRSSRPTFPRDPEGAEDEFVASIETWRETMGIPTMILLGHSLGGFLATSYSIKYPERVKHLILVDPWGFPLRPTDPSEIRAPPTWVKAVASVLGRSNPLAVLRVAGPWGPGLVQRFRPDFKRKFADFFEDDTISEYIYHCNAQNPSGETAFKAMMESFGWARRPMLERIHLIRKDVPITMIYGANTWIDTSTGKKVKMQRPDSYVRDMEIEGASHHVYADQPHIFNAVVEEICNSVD
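Assay system: Wild-type mouse ABHD4 protein | Medium: HEPES pH 7.0 buffer, 150 mM NaCl, 0.01% Pluronic F-127 | Incubation: Enzyme–compound pre-incubation 45 min, then probe 60 min, both 25 °C | Technique: Fluorescence polarization with parallel and perpendicular emission, 525/598 nm | Evaluation: % inhibition of FP-Rh probe binding versus controls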
TCR-CD3 inh: human TCR-CD3 binding inhibition; 360,000 tested, 0.37% active; inhibition, % at 9.4 µM; AID 651800; TAMRA-labeled TCR probe fluorescence, biochemical; in the data active means inhibition above about 19%;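 further: recombinant mutant TCR 2C K166C tagged with TAMRA read by polarization; 0% = receptor in buffer alone and 100% = receptor with positive control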
HTRA1 inhibitor: blocks human HTRA1 serine peptidase. Q92743. recombinant HTRA1, FP-rhodamine activity-based probe, fluorescence polarization. inhibition, % at 5.96 µM. 340,000 tested, 0.5% active; in the data active means inhibition above about 36%;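 further: 0% = enzyme with DMSO and 100% = wells lacking enzyme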
PRMT1 inh: PRMT1 (human) inhibition, primary screen | AID 652257 | 370,000 tested, 1.3% active | recombinant PRMT1, activity-based probe fluorescence polarization | inhibition, % at 2.79 µM | Q99873;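 active means inhibition above about 21% made by adding two undisclosed values, limit read from the data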
* marks the source's active call; other numbers are inactive results; / = no result given. The list is not random: actives were taken first. Their share in the collection is about 2.5%.

SMILES	SIAE inh	ABHD4 inh	TCR-CD3 inh	HTRA1 inhibitor	PRMT1 inh
C[C@H]1Cn2cnc(C(=O)NCC(=O)OC(C)(C)C)c2C(=O)N1	-2	0	6	4	0
CC(COc1cccc(C(F)(F)F)c1)CN1CCC(C(O)(c2ccccc2)c2ccccc2)CC1 (stereo unspecified)	0	12	/	/	2
COc1ccc(/C=C2\SC(=O)NC2=S)cc1OC	-2	6	-8	0	47*
CCC[C@H]1[C@@H](NC(=O)c2ccc(OC)cc2)CC[C@@]23CCCN2C(=O)CCC[C@@H]13	2	2	/	/	-3
CC(C)N(Cc1ccccc1)C(=O)CCS(=O)(=O)c1ccc2c(c1)oc(=O)n2C	1	2	1	12	22*
CS(=O)(=O)c1ccc(C(=O)NNC(=O)c2cc(-c3ccccc3)n[nH]2)cc1	4	1	4	4	24*
COC(=O)c1ccccc1NC1=C/C(=N\S(=O)(=O)c2ccc(C(=O)O)cc2)c2ccccc2C1=O	/	/	/	45*	/
CC(=O)Nc1ccc(/C=N\NC(=O)c2cccc(S(=O)(=O)N(C)C)c2)cc1	-3	3	/	/	0
O=C1CC(Sc2cccs2)C(=O)N1c1ccccc1 (stereo unspecified)	6	-1	8	0	49*
O=C(NCc1ccc2c(c1)OCO2)c1c(-c2ccccc2)sc2ccccc12	4	-13	6	0	3
COC(=O)[C@@]12CCCCC3=C1N(CCC3)C(=O)[C@H]2CC(=O)N1CCCC1	10	-2	/	/	2
Nc1cc2nsnc2cc1Br	5	19	2	36	40*
COC(=O)[C@H](C)NC(=O)[C@H](CC(C)C)NC(=O)OC(C)(C)C	-4	-2	/	/	3
COCCCN(C(=O)CSc1nc2ccccc2c(=O)n1C)c1c(N)n(Cc2ccccc2)c(=O)[nH]c1=O	7	9	1	8	23*
O=C1C2C(C(=O)N1/N=C/c1cc([N+](=O)[O-])ccc1O)C1C=CC2C12CC2 (stereo unspecified)	-6	4	3	3	-2
O=C(O)COc1ccc2c(c1)O/C(=C\c1ccco1)C2=O	-9	19	6	4	24*
CN(C)CCCn1c(SCC(=O)N2CC(=O)Nc3ccccc32)nc2ccccc2c1=O	-4	-1	-5	3	21*
NC(=O)CSc1cn(Cc2ccccc2)c2ccccc12	5	3	-5	3	23*
CCOc1ccc(N=Cc2ccc([N+](=O)[O-])cc2)c(O)c1	3	35*	7	31	22*
COc1ccc(-n2c(COc3ccc(C)cc3)nnc2SCC(=O)Nc2ccc(S(=O)(=O)Nc3cc(C)nc(C)n3)cc2)cc1	-5	-7	/	/	-1
Fc1ccc(-c2ccnc(=S)[nH]2)cc1	8	-9	0	4	23*
COC(=O)[C@]12C[C@H](CC(=O)NCCCCc3ccccc3)C(=O)N(Cc3cccc4ccccc34)C1=C[C@H](COCc1ccccc1)O[C@@H]2C	-11	-9	/	/	6
COc1ccccc1C(=O)Nc1ccc(S(=O)(=O)Nc2cc(C)on2)cc1	27*	0	2	0	-4
Cc1ccc(NC(=O)N2CC(C)OC(C)C2)cc1[N+](=O)[O-] (stereo unspecified)	-2	0	3	/	0
Clc1ccc(-c2csc(NNC3=NCCCCC3)n2)cc1	6	22	5	9	18
SMILES	SIAE inh	ABHD4 inh	TCR-CD3 inh	HTRA1 inhibitor	PRMT1 inh
Brc1ccc(-c2ccc3c(n2)CCCN3Cc2ccccn2)cc1	-7	-8	2	/	2
Cc1ccc(N2C(=O)c3ccccc3C2C(=O)c2ccc(O)cc2O)cc1 (stereo unspecified)	4	-2	7	-32	24*
Cc1sc2ncn(CC(=O)NCc3ccco3)c(=O)c2c1-c1ccc(F)cc1	-12	4	5	-7	24*
Cc1ccc(S(=O)(=O)Nc2ccc(O)c3cccnc23)cc1	-7	19	-15	6	21*
O=C(CCCn1c(SCC(=O)NC2CCCCC2)nc2ccccc2c1=O)NCC1CCCO1 (stereo unspecified)	-10	5	0	7	1
COC(=O)[C@H]1C[C@@]2(CC=C(C)C)c3ccccc3N(C(=O)OC(C)(C)C)[C@H]2N1C(=O)OC(C)(C)C	6	-9	/	/	-1
CCOC(=O)C1CCCN(C(=O)c2ccc(-c3ccc([N+](=O)[O-])cc3)o2)C1 (stereo unspecified)	-1	17	0	1	24*
O=C(CN1C(=O)CCSc2ccccc21)Nc1ccc(Cl)c(Cl)c1	-6	-10	/	/	1
O=C1NC(=Nc2ccc(Cl)cc2)/C(=C/c2ccco2)S1	2	-49	-4	5	14
C/C=C/c1ccc([C@@H]2[C@H](CO)N(S(C)(=O)=O)[C@H]2CN(C)C(=O)CC)cc1	10	7	/	/	-1
CCCCCCCCC[n+]1cccc2c3ccccc3ccc21	/	/	/	11	/
CCN(C(=O)COC(=O)c1cc(-c2ccc(C)o2)nc2ccccc12)C1CCS(=O)(=O)C1 (stereo unspecified)	12	-1	-9	-7	23*
CCn1c(N)c(C(=O)NC)sc1=S	10	1	8	11	25*
Cc1cccc(C(=O)Nc2nc3ncccn3c2-c2ccc(C(F)(F)F)cc2)c1	8	4	/	/	-2
CCOC(=O)[C@@]12CCCC=C1N(CCc1ccc(Cl)cc1)C(=O)[C@H]2CC(=O)N1CCCC1	3	3	/	/	1
C=C1C(=O)[C@@]23[C@H](O)C[C@@H]4C(C)(C)CC[C@H](O)[C@@]4(C)[C@@H]2CC[C@@H]1[C@H]3O	-2	-11	-10	1	7
Cc1ccccc1NC(=O)CC1SCCNC1=O (stereo unspecified)	-3	-4	-5	1	22*
COc1ccc(-c2c3c([nH]c(=S)c2C#N)CCC3)cc1	-8	-2	-1	-7	23*
Cc1[nH]n(-c2ccccc2)c(=O)c1-c1ccccc1	18*	12	1	-7	-6
O=S1(=O)c2c(cccc2N2CCSCC2)Oc2ccccc2CN1Cc1cn(Cc2ccc(Cl)cc2)nn1	-2	-8	/	/	1
Oc1ccc(C2Nc3cccc4cccc(c34)N2)c(O)c1	20*	-5	2	42*	1
CCOC(=O)C1CCN(C2CC(=O)N(c3cccc(Cl)c3)C2=O)CC1 (stereo unspecified)	-1	4	2	-3	22*
Fc1cccc(CSc2ccc(-c3ccco3)nn2)c1	4	-5	5	-5	24*
COC(=O)[C@]12C[C@H](CC(=O)NCc3ccc(OC)c(OC)c3)C(=O)N(Cc3ccc(Cl)cc3Cl)C1=C[C@H](C(C)C)O[C@@H]2C1CC1	-1	-10	/	/	-2
Oc1c(C=NCc2ccncc2)sc2ccccc12	-17	-5	-4	/	63*
